# Results gathered from unrelated publications.
Structure (SMILES),target,read-out,technique,setting,Kd
COc1cc2c(Oc3ccc4[nH]c(C)cc4c3F)ccnc2cc1OCC1(N)CC1,"AMP-activated protein kinase (AMPK) alpha-1/beta-1/gamma-1 (PRKAG1/PRKAA1/PRKAB1, Homo sapiens, UniProt P54619+Q13131+Q9Y478)",binding,SPR,,23.5 µM
FC(F)(F)c1n[nH]cc1-c1nc2ccc3[nH]ncc3c2c2c1CCCC2,"Tyrosine-protein kinase ABL1, phosphorylated (ABL1, Homo sapiens, UniProt P00519)",binding,competition with immobilised ligand,,7.2 µM
Cc1cc2nc3c(=O)[nH]c(=O)nc-3n(C[C@H](O)[C@H](O)[C@H](O)COP(=O)(O)OP(=O)(O)OC[C@H]3O[C@@H](n4cnc5c(N)ncnc54)[C@H](O)[C@@H]3O)c2cc1C,"CPEB4 (Homo sapiens, UniProt Q17RY0)",binding,,lysate,0.005 µM
Cc1cnc(-c2ccc(-c3ccc(NC(=O)Nc4c(F)cc(F)cc4F)cc3F)c3c2C(=O)NC3)[nH]1,"Dual specificity mitogen-activated protein kinase kinase 6 (MAP2K6, Homo sapiens, UniProt P52564)",binding,competition with immobilised ligand,,0.012 µM
COc1ccc2c(c1)sc(-c1ccc(N(C)C)cc1)[n+]2C,"Alpha-synuclein, fibril (SNCA, Homo sapiens, UniProt P37840)",binding,SPR,,72.3 µM
CC#CC(=O)N1CC[C@@H](n2cc(-c3ccc(Oc4c(F)cccc4F)cc3)c3c(N)n[nH]c(=O)c32)C1,"Tyrosine-protein kinase ITK/TSK (ITK, Homo sapiens, UniProt Q08881)",binding,competition with immobilised ligand,,> 3 µM
CC(C)C[C@H](NC(=O)[C@H](C)NC(=O)[C@@H](NC(=O)[C@H](CCCCN)NC(=O)[C@H](CC(=O)O)NC(=O)[C@H](Cc1ccc(OP(=O)(O)O)cc1)NC(=O)[C@H](C)NC(=O)[C@H](CC(N)=O)NC(=O)[C@@H]1CCCN1C(=O)[C@@H](NC(=O)[C@H](CCCNC(=N)N)NC(=O)[C@H](CCCCN)NC(=O)CCCCCNC(=O)CCCC[C@@H]1SC[C@@H]2NC(=O)N[C@@H]21)C(C)C)[C@@H](C)O)C(=O)N[C@@H](C)C(=O)N[C@@H](CC(C)C)C(=O)N[C@@H](CCC(=O)O)C(=O)O,"Tyrosine-protein kinase ABL1, SH2 (ABL1, Homo sapiens, UniProt P00519)",binding,ITC,,85.5 µM
O=c1cccccc1O,"Carbonic anhydrase 2 (CA2, Homo sapiens, UniProt P00918)",binding,ITC,,1680 µM
CCCN1CCN(c2ccc(-c3cncc(Cl)c3N3CCC4(CCNC4=O)CC3)cc2)CC1,"Nicotinamide phosphoribosyltransferase (NAMPT, Homo sapiens, UniProt P43490)",cell-free assay,,lysate,6.42 µM
Cc1cc(Nc2cc3ncccc3c(N[C@@H]3C[C@H]4CC[C@@H](C3)N4CCC#N)n2)n[nH]1,"Mitogen-activated protein kinase kinase kinase 2 (MAP3K2, Homo sapiens, UniProt Q9Y2U5)",binding,competition with immobilised ligand,,0.019 µM
COc1cc(Nc2ncc3c(n2)-c2ccc(Cl)cc2C(c2c(F)cccc2OC)=NC3)ccc1C(=O)O,"Protein-tyrosine kinase 2-beta (PTK2B, Homo sapiens, UniProt Q14289)",binding,,lysate,2.99 µM
